From ChEMBL document CHEMBL1765024, “Fluorescent cyclin-dependent kinase inhibitors block the proliferation of human breast cancer cells” (Bioorg Med Chem, 2011)
Calls of active or inactive are those of the source. No cut-off for these calls is given here.

What was measured:
[1] = tested on: MDA-MB-231; assay: Induction of apoptosis in human MDA-MB-231 cells assessed as decrease in Bcl2 protein level at 40 uM after 48 hrs by Western blotting; format: functional, cell-based
Outline: (§1)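 Cells treated with vehicle or compound, then lysed in NP-40/Triton X-100 buffer with protease and phosphatase inhibitors. Lysate protein measured by BCA, and equal protein run on 10% SDS–PAGE and transferred to PVDF. Blocked overnight in 5% milk/TBST, primary antibody 2 h, HRP secondary 1 h, ECL detection.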

[2] = tested on: MDA-MB-231; assay: Induction of apoptosis in human MDA-MB-231 cells assessed as increase in Bax protein level at 40 uM after 48 hrs by Western blotting; format: functional, cell-based; outline: as §1
[3] = tested on: MDA-MB-231; assay: Induction of apoptosis in human MDA-MB-231 cells assessed as decrease in caspase 3 protein level at 40 uM after 48 hrs by Western blotting; format: functional, cell-based; outline: as §1
[4] = tested on: MDA-MB-231; assay: Induction of apoptosis in human MDA-MB-231 cells assessed as decrease in caspase 7 protein level at 40 uM after 48 hrs by Western blotting; format: functional, cell-based; outline: as §1
[5] = tested on: MCF7; assay: Induction of apoptosis in human MCF7 cells assessed as viable cells at 10 uM after 24 hrs using annexinV-propidium iodide staining by flow cytometry (reference value: 70.32%); format: functional; conditions: MCF7, 24 h, read-out: Activity
[6] = tested on: MCF7; assay: Induction of apoptosis in human MCF7 cells assessed as early apoptotic cells at 10 uM after 24 hrs using annexinV-propidium iodide staining by flow cytometry (reference value: 4.24%); format: functional
[7] = tested on: MCF7; assay: Induction of apoptosis in human MCF7 cells assessed as late apoptotic cells at 10 uM after 24 hrs using annexinV-propidium iodide staining by flow cytometry (reference value: 13.35%); format: functional
[8] = tested on: MCF7; assay: Induction of apoptosis in human MCF7 cells assessed as necrotic cells at 10 uM after 24 hrs using annexinV-propidium iodide staining by flow cytometry (reference value: 12.09%); format: functional
[9] = tested on: MDA-MB-231; assay: Antiproliferative activity against estrogen receptor-deficient human MDA-MB-231 cells after 48 hrs by WST-1 assay; format: functional, cell-based; conditions: MDA-MB-231, 48 h
Outline: (§2)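 Cells seeded at 3000/well in DMEM with 10% FBS and left 24 h. Compounds in DMSO were serially diluted in medium (1–100 µM) and added in triplicate. WST-1 was read 48 h after addition: 2–3 h incubation, absorbance at 450 nm with 630 nm reference. IC50 interpolated from log concentration versus fraction surviving; mean (SEM) of triplicate experiments.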

[10] = biological target: CDK9/cyclin T1 (Homo sapiens) (UniProt O60563+P50750); assay: Inhibition of at human CDK9/cyclin T1 at 0.1 uM after 40 mins relative to control; format: protein-complex assay
Outline: (§3)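 Radiometric screen at 100 nM compound against purified human CDK/cyclin (5–10 mU). Incubation 40 min at room temperature, stopped with phosphoric acid. Read by filtermat scintillation. Activity expressed as % of control, N = 2.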

[11] = biological target: Cyclin-dependent kinase 7/ cyclin H (Homo sapiens) (UniProt P51946+P50613); assay: Inhibition of human CDK7/cyclinH/MAT1 at 0.1 uM after 40 mins relative to control; format: protein-complex assay; outline: as §3
[12] = tested on: MDA-MB-231; assay: Cell cycle arrest in human MDA-MB-231 cells assessed as accumulation at G2/M phase treated at 5 uM for 24 hrs measured after drug washout following 48 hrs growth recovery using propidium iodide staining by flow cytometry; format: functional, cell-based
Outline: (§4)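 Exponentially growing cells exposed 24 h, then held a further 48 h in compound-free medium. Cells trypsinized, pelleted, PBS-washed, permeabilized in 70% ethanol, stained 30 min in the dark at room temperature with PI plus RNase, and analysed by flow cytometry. Phase percentages given after subtracting untreated control. Mean of triplicate experiments.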

[13] = tested on: MDA-MB-231; assay: Cell cycle arrest in human MDA-MB-231 cells assessed as accumulation at G2/M phase treated at 10 uM for 24 hrs measured after drug washout following 48 hrs growth recovery using propidium iodide staining by flow cytometry; format: functional, cell-based; outline: as §4
[14] = Antiproliferative activity against human CL 10.3 cells expressing p-glycoprotein after 72 hrs by WST-1 assay; format: functional, cell-based
Outline: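 MCF-7 and its P-glycoprotein-overexpressing MDR subline CL 10.3 were grown in DMEM with 10% heat-inactivated FBS. Compounds in DMSO were serially diluted in medium and given to cells for 72 h. Read-out was WST-1 reduction (450 nm, 630 nm reference). IC50 interpolated from log concentration versus fraction surviving; mean (SEM) of triplicates. Ratio is CL 10.3 IC50 over MCF-7 IC50.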

[15] = tested on: MCF7; assay: Antiproliferative activity against human MCF7 cells expressing estrogen receptor after 48 hrs by WST-1 assay; format: functional, cell-based; conditions: MCF7, 48 h; outline: as §2
[16] = tested on: MDA-MB-231; assay: Induction of apoptosis in human MDA-MB-231 cells assessed as reduction of cdc2 phosphorylation at T161 catalytic site at 10 uM after 24 hrs by Western blot analysis; format: functional, cell-based
Outline: (§5)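 MDA-MB-231 cells were treated with 10 µM compound for 1, 3, 6, 12 and 24 h and lysed. Equal protein was resolved by 10% SDS–PAGE and immunoblotted for phospho-cdc2 (T161, Y15), cdc2 and cyclin B, with actin as loading standard and ECL detection.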

[17] = tested on: MDA-MB-231; assay: Induction of apoptosis in human MDA-MB-231 cells assessed as reduction of cdc2 phosphorylation at Y15 regulatory site at 10 uM after 24 hrs by Western blot analysis; format: functional, cell-based; outline: as §5
[18] = tested on: MCF7; assay: Antiproliferative activity against human MCF7 cells expressing estrogen receptor at 100 uM after 48 hrs by WST-1 assay; format: functional, cell-based
Outline: (§6)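 Cells seeded at 3000/well in DMEM with 10% FBS and left 24 h, then given compound from DMSO stock diluted in medium at 100 µM. Survival read by WST-1 48 h after addition: 2–3 h incubation, absorbance at 450 nm with 630 nm reference; triplicate experiments.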

[19] = tested on: MDA-MB-231; assay: Antiproliferative activity against estrogen receptor-deficient human MDA-MB-231 cells at 100 uM after 48 hrs by WST-1 assay; format: functional, cell-based; outline: as §6
[20] = biological target: CDK3/cyclin E (Homo sapiens) (UniProt P24864+O96020+Q00526); assay: Inhibition of human CDK3/cyclin E at 0.1 uM after 40 mins relative to control; format: protein-complex assay; outline: as §3
[21] = biological target: T1, Cyclin-dependent kinase 5/CDK5 activator 1 (Homo sapiens) (UniProt Q00535+Q15078); conditions: at 0.1 µM
[22] = biological target: T1, Cyclin-dependent kinase 5/CDK5 activator 1 (Homo sapiens); conditions: at 0.1 µM; remark: listed apart in the source
[23] = biological target: Cyclin-dependent kinase 1/cyclin B1 (Homo sapiens) (UniProt P06493+P14635); conditions: at 0.1 µM
[24] = tested on: MDA-MB-231; assay: Induction of apoptosis in human MDA-MB-231 cells assessed as decrease in Bcl2 protein level at 10 uM after 48 hrs by Western blotting; format: functional, cell-based
Outline: (§7)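 MDA-MB-231 cells were treated with vehicle or 10 µM compound for 48 h (and 72 h). Lysates were cleared and protein measured by BCA. Equal protein was run on 10% SDS–PAGE and transferred to PVDF, blocked in 5% milk overnight, and probed 2 h with anti-Bcl-2, Bax or PARP. HRP secondary was applied for 1 h, with ECL detection.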

[25] = tested on: MDA-MB-231; assay: Induction of apoptosis in human MDA-MB-231 cells assessed as increase in Bax protein level at 10 uM after 48 hrs by Western blotting; format: functional, cell-based; outline: as §7
[26] = tested on: MDA-MB-231; assay: Induction of apoptosis in human MDA-MB-231 cells assessed as decrease in caspase 3 protein level at 10 uM after 48 hrs by Western blotting; format: functional, cell-based
[27] = tested on: MDA-MB-231; assay: Induction of apoptosis in human MDA-MB-231 cells assessed as decrease in caspase 7 protein level at 10 uM after 48 hrs by Western blotting; format: functional, cell-based
[28] = tested on: MDA-MB-231; assay: Induction of apoptosis in human MDA-MB-231 cells assessed as induction of PARP cleavage at 10 uM after 48 hrs by Western blotting; format: functional, cell-based; outline: as §7
[29] = tested on: MDA-MB-231; assay: Cell cycle arrest in human MDA-MB-231 cells assessed as accumulation at G2/M phase at 5 to 10 uM after 16 to 40 hrs using propidium iodide staining by flow cytometry; format: functional, cell-based
Outline: (§8)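 Asynchronous cells were treated with 5 or 10 µM compound or DMSO for 24 h (also 16 and 40 h). They were trypsinized, washed in PBS and fixed/permeabilized in 70% ethanol. Staining was with RNase and propidium iodide for 30 min in the dark at room temperature, followed by flow cytometry. Phase percentages are given minus DMSO control; mean of triplicates.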

[30] = tested on: MDA-MB-231; assay: Induction of apoptosis in human MDA-MB-231 cells assessed as aberrant gross morphological changes at 10 uM after 48 hrs using propidium iodide staining by confocal microscopic analysis; format: functional, cell-based
[31] = tested on: MDA-MB-231; assay: Induction of apoptosis in human MDA-MB-231 cells assessed as decrease in cell number at 10 uM after 48 hrs using propidium iodide staining by confocal microscopic analysis; format: functional, cell-based
[32] = tested on: MDA-MB-231; assay: Cell cycle arrest in human MDA-MB-231 cells assessed as accumulation at G2/M phase at 5 to 10 uM after 24 hrs using propidium iodide staining by flow cytometry; format: functional, cell-based; outline: as §8
[33] = tested on: MCF7; assay: Cell cycle arrest in human MCF7 cells assessed as accumulation at G2/M phase at 5 to 10 uM after 24 hrs using propidium iodide staining by flow cytometry; format: functional, cell-based; outline: as §8
[34] = tested on: MDA-MB-231; assay: Cell cycle arrest in human MDA-MB-231 cells assessed as accumulation at sup G1 phase at 5 to 10 uM after 24 hrs using propidium iodide staining by flow cytometry; format: functional, cell-based; outline: as §8
[35] = tested on: MCF7; assay: Cell cycle arrest in human MCF7 cells assessed as accumulation at sub G1 phase at 5 to 10 uM after 24 hrs using propidium iodide staining by flow cytometry; format: functional, cell-based; outline: as §8
[36] = tested on: MCF7; assay: Cell cycle arrest in human MCF7 cells assessed as accumulation at G2/M phase at 5 to 10 uM after 16 to 40 hrs using propidium iodide staining by flow cytometry; format: functional, cell-based; outline: as §8
[37] = tested on: MCF7; assay: Induction of apoptosis in human MCF7 cells assessed as aberrant gross morphological changes at 10 uM after 48 hrs using propidium iodide staining by confocal microscopic analysis; format: functional, cell-based
[38] = tested on: MCF7; assay: Induction of apoptosis in human MCF7 cells assessed as decrease in cell number at 10 uM after 48 hrs using propidium iodide staining by confocal microscopic analysis; format: functional, cell-based

T1 sequence (Q00535 whole entry): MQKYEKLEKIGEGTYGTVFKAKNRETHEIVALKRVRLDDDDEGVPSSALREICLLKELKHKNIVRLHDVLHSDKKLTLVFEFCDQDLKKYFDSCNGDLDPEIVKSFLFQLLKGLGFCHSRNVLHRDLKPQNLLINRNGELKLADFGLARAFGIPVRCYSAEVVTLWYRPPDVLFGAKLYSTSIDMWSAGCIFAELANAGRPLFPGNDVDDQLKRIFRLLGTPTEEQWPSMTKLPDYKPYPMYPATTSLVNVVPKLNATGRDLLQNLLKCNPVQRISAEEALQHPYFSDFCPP
T1 sequence (Q15078 99-307 partner limits assumed): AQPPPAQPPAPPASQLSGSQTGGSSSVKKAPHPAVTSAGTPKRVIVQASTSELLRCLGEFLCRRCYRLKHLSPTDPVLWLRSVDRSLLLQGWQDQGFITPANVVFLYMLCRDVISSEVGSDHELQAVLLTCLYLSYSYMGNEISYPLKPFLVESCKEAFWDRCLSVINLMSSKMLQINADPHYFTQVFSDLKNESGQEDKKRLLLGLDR
Chain of Cyclin-dependent kinase 1/cyclin B1 (Homo sapiens) (P06493 whole entry, looked up): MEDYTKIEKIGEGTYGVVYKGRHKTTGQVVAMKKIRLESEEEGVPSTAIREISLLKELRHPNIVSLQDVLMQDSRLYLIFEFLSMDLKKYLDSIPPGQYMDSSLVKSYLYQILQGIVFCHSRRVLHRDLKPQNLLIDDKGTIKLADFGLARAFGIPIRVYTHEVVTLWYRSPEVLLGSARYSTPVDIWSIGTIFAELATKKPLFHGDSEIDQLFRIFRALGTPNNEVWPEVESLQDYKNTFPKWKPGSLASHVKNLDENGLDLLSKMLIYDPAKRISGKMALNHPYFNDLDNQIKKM
Chain of Cyclin-dependent kinase 1/cyclin B1 (Homo sapiens) (P14635 whole entry, looked up): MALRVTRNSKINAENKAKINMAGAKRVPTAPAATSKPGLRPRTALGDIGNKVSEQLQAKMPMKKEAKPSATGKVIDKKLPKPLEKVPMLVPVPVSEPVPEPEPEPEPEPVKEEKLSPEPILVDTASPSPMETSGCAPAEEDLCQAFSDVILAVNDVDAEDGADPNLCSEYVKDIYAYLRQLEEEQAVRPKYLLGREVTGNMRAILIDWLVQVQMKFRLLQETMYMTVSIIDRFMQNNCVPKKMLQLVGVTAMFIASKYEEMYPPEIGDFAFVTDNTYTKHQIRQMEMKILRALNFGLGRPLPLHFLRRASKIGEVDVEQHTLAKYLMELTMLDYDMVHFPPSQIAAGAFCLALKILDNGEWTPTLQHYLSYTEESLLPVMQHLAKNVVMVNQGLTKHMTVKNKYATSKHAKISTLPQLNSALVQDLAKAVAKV
Chain of CDK3/cyclin E (Homo sapiens) (O96020 whole entry, looked up): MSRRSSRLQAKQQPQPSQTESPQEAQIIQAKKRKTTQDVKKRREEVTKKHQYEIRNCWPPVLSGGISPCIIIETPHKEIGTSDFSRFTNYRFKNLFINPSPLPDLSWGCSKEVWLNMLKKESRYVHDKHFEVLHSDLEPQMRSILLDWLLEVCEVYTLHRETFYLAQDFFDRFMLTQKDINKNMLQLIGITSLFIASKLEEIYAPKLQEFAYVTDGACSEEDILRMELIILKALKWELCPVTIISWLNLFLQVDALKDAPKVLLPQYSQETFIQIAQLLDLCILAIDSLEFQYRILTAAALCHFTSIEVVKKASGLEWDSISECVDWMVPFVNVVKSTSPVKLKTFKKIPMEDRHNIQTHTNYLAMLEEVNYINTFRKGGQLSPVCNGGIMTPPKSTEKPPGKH
Chain of CDK3/cyclin E (Homo sapiens) (P24864 whole entry, looked up): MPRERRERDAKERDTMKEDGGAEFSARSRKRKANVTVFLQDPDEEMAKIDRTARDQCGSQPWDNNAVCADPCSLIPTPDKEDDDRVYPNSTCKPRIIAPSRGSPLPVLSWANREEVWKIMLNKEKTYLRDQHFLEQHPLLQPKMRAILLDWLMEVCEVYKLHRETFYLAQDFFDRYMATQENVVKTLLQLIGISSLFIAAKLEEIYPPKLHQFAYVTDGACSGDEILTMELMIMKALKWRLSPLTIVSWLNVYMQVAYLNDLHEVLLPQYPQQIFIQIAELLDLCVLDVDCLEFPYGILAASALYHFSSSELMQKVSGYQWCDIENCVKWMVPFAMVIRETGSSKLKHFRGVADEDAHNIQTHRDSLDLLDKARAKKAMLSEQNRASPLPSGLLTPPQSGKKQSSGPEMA
Chain of CDK3/cyclin E (Homo sapiens) (Q00526 whole entry, looked up): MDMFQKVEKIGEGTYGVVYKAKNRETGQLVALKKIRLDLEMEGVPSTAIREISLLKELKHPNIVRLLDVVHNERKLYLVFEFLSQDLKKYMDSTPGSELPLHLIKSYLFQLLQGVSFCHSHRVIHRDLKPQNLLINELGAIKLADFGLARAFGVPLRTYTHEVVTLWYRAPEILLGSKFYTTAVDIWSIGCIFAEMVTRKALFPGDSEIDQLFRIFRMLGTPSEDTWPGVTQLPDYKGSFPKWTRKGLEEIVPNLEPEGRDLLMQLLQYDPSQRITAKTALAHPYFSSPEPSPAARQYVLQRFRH

Row | Structure (SMILES) | viability at 10 µM [5] | Activity [6] | Activity [7] | Activity [8] | IC50 [9] | inhibition [10] | inhibition [11] | IC50 [15] | inhibition [20] | inhibition [21] | inhibition [22] | inhibition [23] | further results
1 | CC[C@H](CO)Nc1nc(NCc2ccccc2)c2ncn(C(C)C)c2n1 [SELICICLIB] | 73.1% | 7.13% | 13.2% | 6.56% | 54.6 µM | 19% | 26% | – | – | – | – | – | Activity [1]: inactive; Activity [2]: inactive; Activity [3]: inactive; Activity [4]: inactive; Activity [12]: inactive; Activity [13]: inactive
2 | CC(=O)O[C@H]1C(=O)[C@@]2(C)[C@H]([C@H](OC(=O)c3ccccc3)[C@]3(O)C[C@H](OC(=O)[C@H](O)[C@@H](NC(=O)c4ccccc4)c4ccccc4)C(C)=C1C3(C)C)[C@]1(OC(C)=O)CO[C@@H]1C[C@@H]2O [PACLITAXEL] | – | – | – | – | – | – | – | – | – | – | – | – | IC50 [14]: > 50 µM
3 | CN(C)c1cccc2c(S(=O)(=O)NCCN)cccc12 [DANSYL ETHYLENEDIAMINE] | – | – | – | – | > 100 µM | – | – | > 100 µM | – | – | – | – | –
4 | CC(C)[C@H](CO)Nc1nc(Nc2ccc(C(=O)O)c(Cl)c2)c2ncn(C(C)C)c2n1 [PURVALANOL B] | – | – | – | – | > 100 µM | 22% | 66% | > 100 µM | 89% | 97% | 97% | 78% | Activity [16]: inactive; Activity [17]: inactive; Activity [18]: inactive; Activity [19]: inactive
5 | CC[C@H](CO)Nc1nc(Nc2ccc(C(=O)NCCNS(=O)(=O)c3cccc4c(N(C)C)cccc34)c(Cl)c2)c2ncn(C(C)C)c2n1 | 52.3% | 8.87% | 16.74% | 22.14% | 4.86 µM | 44% | 57% | 19.1 µM | 40% | 67% | 76% | 16% | Activity [24]: Active; Activity [25]: Active; Activity [26]: Active; Activity [27]: Active; Activity [28]: Active; Activity [29]: Active; Activity [30]: Active; Activity [31]: Active; Activity [32]: Active; Activity [33]: Active; Activity [34]: Active; Activity [35]: Active; Activity [36]: Active; Activity [37]: Active; Activity [38]: Active
